ChEMBL document CHEMBL4813962, “Design, synthesis and biological evaluation of sulfamoylphenyl-quinazoline derivatives as potential EGFR/CAIX dual inhibitors” (Eur J Med Chem, 2021)
Calls of active or inactive are those of the source. The rule behind the calls is not given here.

Key:
A-431 = assay: cells; type: functional, cell-based; settings: Homo sapiens, A-431, 72 h
NCI-H1975 [1] = assay: Antiproliferative activity against human NCI-H1975 cells assessed as reduction in cell viability incubated for 72 hrs by MTT assay; type: functional, cell-based; settings: NCI-H1975, 72 h
L02 = assay: cells; type: functional, cell-based; settings: Homo sapiens, L02, 72 h
NCI-H1975 [2] = assay: Cytotoxicity against human NCI-H1975 cells assessed as reduction in cell viability incubated for 72 hrs under hypoxic condition by MTT assay; type: functional, cell-based; settings: NCI-H1975, 72 h
Procedure, shortened: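 H1975 cells grown in medium with 10% FBS and penicillin/streptomycin under hypoxia (1% O2, 94% N2, 5% CO2) at 37 °C. Compounds dissolved in DMSO and diluted in medium, final DMSO below 0.4%. Incubated 72 h at 37 °C, then MTT (5 mg/mL) for 4 h. Formazan dissolved in DMSO and OD read at 570/630 nm. IC50 from three parallel experiments.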

NCI-H1975 [3] = assay: Downregulation of carbonic anhydrase in human NCI-H1975 cells at 2 uM incubated for 24 hrs in hypoxic condition by Western blot analysis; type: functional, cell-based
Procedure, shortened: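 H1975 cells treated 24 h under hypoxia (1% O2, 94% N2, 5% CO2, 37 °C), with untreated cells as negative control. Lysed on ice for 30 min, spun at 20 000 g (4 °C, 10 min), protein measured by BCA. Equal protein run on 12% SDS-PAGE and moved to PVDF. Blocked in 5% milk/TBST, anti-CAIX overnight at 4 °C, peroxidase secondary 2 h, chemiluminescent detection.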

NCI-H1975 [4] = assay: Antimigratory activity in human NCI-H1975 cells assessed as reduction in cell migration incubated for 24 hrs by wound healing assay; type: functional, cell-based; settings: dose 0.5-1 µM
Procedure, shortened: (§1)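 H1975 monolayer scratched with pipette tip, washed twice with PBS, then kept in serum-free medium with test compound at 0.5 or 1.0 µM; untreated control got medium only. Wound photographed by inverted microscope after 24 h and wound area traced. Migration rate = (0 h wound area − […] wound area)/0 h wound area.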

Carbonic anhydrase 2 = Carbonic anhydrase 2 (Homo sapiens, UniProt P00918); assay: Inhibition of human carbonic anhydrase 2 using p-nitrophenyl acetate as substrate by UV-VIS spectrophotometric analysis
A549 [5] = assay: cells; type: functional, cell-based; settings: Homo sapiens, A549, 72 h
NCI-H1975 [6] = assay: Induction of apoptosis in human NCI-H1975 cells assessed as early apoptotic cells at 2 uM incubated for 24 hrs by annexin V-FITC and propidium iodide based flow cytometry analysis (reference value: 1.34 %); type: functional
[7] = target: T1, Epidermal growth factor receptor (Homo sapiens, UniProt P00533); assay: Inhibition of EGFR in human NCI-H1975 cells assessed as reduction in ERK phosphorylation incubated for 24 hrs by Western blot analysis; type: cell-based; settings: dose 2-5 µM
Procedure, shortened: (§2)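 H1975 cells exposed to 2 or 5 µM compound for 24 h under normoxia. Lysates made on ice, protein measured by BCA, equal amounts separated on 12% SDS-PAGE and moved to PVDF. Blots blocked in 5% milk/TBST, incubated overnight at 4 °C with antibodies to EGFR/p-EGFR, AKT/p-AKT and ERK/p-ERK, and developed by chemiluminescence.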

[8] = target: Epidermal growth factor receptor (Homo sapiens, UniProt P00533, T790M)
Carbonic anhydrase 9 [9] = target: T2, Carbonic anhydrase 9 (Homo sapiens, UniProt Q16790)
A549 [10] = assay: Cytotoxicity against human A549 cells assessed as reduction in cell viability incubated for 72 hrs under hypoxic condition by MTT assay; type: functional, cell-based; settings: A549, 72 h
Procedure, shortened: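 A549 cells given compound for 72 h at 37 °C in hypoxia (1% O2, 94% N2, 5% CO2). Compounds taken up in DMSO and diluted in medium, final DMSO below 0.4%. MTT then added for 4 h, formazan dissolved in DMSO, absorbance read at 570/630 nm. IC50 from three parallel experiments.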

NCI-H1975 [11] = assay: Downregulation of carbonic anhydrase 9 in human NCI-H1975 cells incubated for 24 hrs in hypoxic condition by Western blot analysis; type: functional, cell-based
Procedure, shortened: (§3)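 Lysates cleared at 20 000 g, protein quantified by BCA, equal amounts run on 12% SDS-PAGE and blotted to PVDF. Probed overnight at 4 °C for CAIX and HIF-1α, chemiluminescent detection.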

NCI-H1975 [12] = assay: Induction of cell cycle arrest in human NCI-H1975 cells incubated for 24 hrs by propidium iodide based flow cytometry analysis; type: functional; settings: dose 2-5 µM
NCI-H1975 [13] = assay: Induction of cell cycle arrest in human NCI-H1975 cells assessed as G2/M phase at 2 uM incubated for 24 hrs by propidium iodide based flow cytometry analysis (reference value: 14.74 %); type: functional
[14] = target: T1, Epidermal growth factor receptor; assay: Inhibition of EGFR in human NCI-H1975 cells assessed as reduction in AKT phosphorylation incubated for 24 hrs by Western blot analysis; type: cell-based; settings: dose 2-5 µM
Procedure, shortened: as §2

NCI-H1975 [15] = assay: Induction of cell cycle arrest in human NCI-H1975 cells assessed as S phase at 2 uM incubated for 24 hrs by propidium iodide based flow cytometry analysis (reference value: 24.50 %); type: functional
NCI-H1975 [16] = assay: Induction of cell cycle arrest in human NCI-H1975 cells assessed as G2/M phase at 5 uM incubated for 24 hrs by propidium iodide based flow cytometry analysis (reference value: 14.74 %); type: functional
NCI-H1975 [17] = assay: Induction of cell cycle arrest in human NCI-H1975 cells assessed as G1 phase at 2 uM incubated for 24 hrs by propidium iodide based flow cytometry analysis (reference value: 60.76 %); type: functional
NCI-H1975 [18] = assay: Induction of apoptosis in human NCI-H1975 cells assessed as late apoptotic cells at 5 uM incubated for 24 hrs by annexin V-FITC and propidium iodide based flow cytometry analysis (reference value: 4.98 %); type: functional
NCI-H1975 [19] = assay: Induction of cell cycle arrest in human NCI-H1975 cells assessed as S phase at 5 uM incubated for 24 hrs by propidium iodide based flow cytometry analysis (reference value: 24.50 %); type: functional
NCI-H1975 [20] = assay: Induction of apoptosis in human NCI-H1975 cells assessed as necrotic cells at 2 uM incubated for 24 hrs by annexin V-FITC and propidium iodide based flow cytometry analysis (reference value: 0.455 %); type: functional
NCI-H1975 [21] = assay: Antimigratory activity in human NCI-H1975 cells assessed as cell migration at 1 uM incubated for 24 hrs by wound healing assay (reference value: 51.2 %); type: functional
Procedure, shortened: as §1

NCI-H1975 [22] = assay: Induction of apoptosis in human NCI-H1975 cells assessed as viable cells at 5 uM incubated for 24 hrs by annexin V-FITC and propidium iodide based flow cytometry analysis (reference value: 93.2 %); type: functional; settings: read-out: Activity
Carbonic anhydrase 9 [23] = target: T2, Carbonic anhydrase 9; assay: Downregulation of carbonic anhydrase 9 in human NCI-H1975 cells assessed as reduction in HIF-1alpha incubated for 24 hrs in hypoxic condition by Western blot analysis; type: cell-based
Procedure, shortened: as §3

[24] = target: T1, Epidermal growth factor receptor
[25] = target: T1, Epidermal growth factor receptor; assay: Inhibition of EGFR in human NCI-H1975 cells assessed as reduction in EGFR phosphorylation incubated for 24 hrs by Western blot analysis; type: cell-based; settings: dose 2-5 µM
Procedure, shortened: as §2

NCI-H1975 [26] = assay: Induction of apoptosis in human NCI-H1975 cells incubated for 24 hrs by annexin V-FITC and propidium iodide based flow cytometry analysis; type: functional, cell-based; settings: dose 2-5 µM
NCI-H1975 [27] = assay: Induction of apoptosis in human NCI-H1975 cells assessed as early apoptotic cells at 5 uM incubated for 24 hrs by annexin V-FITC and propidium iodide based flow cytometry analysis (reference value: 1.34 %); type: functional
NCI-H1975 [28] = assay: Induction of apoptosis in human NCI-H1975 cells assessed as late apoptotic cells at 2 uM incubated for 24 hrs by annexin V-FITC and propidium iodide based flow cytometry analysis (reference value: 4.98 %); type: functional
NCI-H1975 [29] = assay: Induction of apoptosis in human NCI-H1975 cells assessed as viable cells at 2 uM incubated for 24 hrs by annexin V-FITC and propidium iodide based flow cytometry analysis (reference value: 93.2 %); type: functional; settings: read-out: Activity
NCI-H1975 [30] = assay: Induction of apoptosis in human NCI-H1975 cells assessed as necrotic cells at 5 uM incubated for 24 hrs by annexin V-FITC and propidium iodide based flow cytometry analysis (reference value: 0.455 %); type: functional
NCI-H1975 [31] = assay: Induction of cell cycle arrest in human NCI-H1975 cells assessed as G1 phase at 5 uM incubated for 24 hrs by propidium iodide based flow cytometry analysis (reference value: 60.76 %); type: functional

T1 sequence (P00533 whole entry): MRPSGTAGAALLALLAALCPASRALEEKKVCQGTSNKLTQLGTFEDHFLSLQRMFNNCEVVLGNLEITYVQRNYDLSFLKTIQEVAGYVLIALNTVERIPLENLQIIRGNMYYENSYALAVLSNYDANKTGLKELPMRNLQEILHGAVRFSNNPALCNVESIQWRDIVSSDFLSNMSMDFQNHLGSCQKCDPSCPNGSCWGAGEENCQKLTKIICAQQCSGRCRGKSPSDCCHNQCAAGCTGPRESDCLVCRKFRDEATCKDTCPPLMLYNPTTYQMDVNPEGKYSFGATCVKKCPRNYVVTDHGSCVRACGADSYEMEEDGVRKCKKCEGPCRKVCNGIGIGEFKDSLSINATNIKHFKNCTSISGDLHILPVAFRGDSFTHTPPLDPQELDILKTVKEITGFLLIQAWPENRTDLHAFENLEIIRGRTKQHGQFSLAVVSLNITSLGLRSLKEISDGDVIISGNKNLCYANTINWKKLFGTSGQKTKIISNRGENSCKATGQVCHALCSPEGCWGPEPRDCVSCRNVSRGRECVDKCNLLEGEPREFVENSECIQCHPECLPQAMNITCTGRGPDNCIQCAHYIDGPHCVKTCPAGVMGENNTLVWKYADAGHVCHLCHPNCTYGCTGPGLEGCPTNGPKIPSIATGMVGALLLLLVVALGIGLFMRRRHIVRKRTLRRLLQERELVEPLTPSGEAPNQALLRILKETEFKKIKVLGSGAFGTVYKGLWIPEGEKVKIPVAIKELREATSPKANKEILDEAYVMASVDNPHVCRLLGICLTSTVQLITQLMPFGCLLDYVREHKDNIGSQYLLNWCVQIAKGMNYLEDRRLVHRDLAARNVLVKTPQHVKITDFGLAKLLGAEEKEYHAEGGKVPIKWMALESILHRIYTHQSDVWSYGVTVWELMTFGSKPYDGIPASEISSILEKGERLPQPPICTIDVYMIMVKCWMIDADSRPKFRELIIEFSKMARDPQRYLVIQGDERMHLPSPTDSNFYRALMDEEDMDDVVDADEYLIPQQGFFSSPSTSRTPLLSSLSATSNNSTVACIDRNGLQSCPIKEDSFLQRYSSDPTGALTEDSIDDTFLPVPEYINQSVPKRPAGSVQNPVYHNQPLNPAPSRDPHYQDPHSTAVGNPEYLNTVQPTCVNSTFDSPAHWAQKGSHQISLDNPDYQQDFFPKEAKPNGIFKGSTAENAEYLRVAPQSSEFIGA
Sequence of Epidermal growth factor receptor (Homo sapiens, UniProt P00533, T790M) (P00533 25-1210 T790M limits assumed): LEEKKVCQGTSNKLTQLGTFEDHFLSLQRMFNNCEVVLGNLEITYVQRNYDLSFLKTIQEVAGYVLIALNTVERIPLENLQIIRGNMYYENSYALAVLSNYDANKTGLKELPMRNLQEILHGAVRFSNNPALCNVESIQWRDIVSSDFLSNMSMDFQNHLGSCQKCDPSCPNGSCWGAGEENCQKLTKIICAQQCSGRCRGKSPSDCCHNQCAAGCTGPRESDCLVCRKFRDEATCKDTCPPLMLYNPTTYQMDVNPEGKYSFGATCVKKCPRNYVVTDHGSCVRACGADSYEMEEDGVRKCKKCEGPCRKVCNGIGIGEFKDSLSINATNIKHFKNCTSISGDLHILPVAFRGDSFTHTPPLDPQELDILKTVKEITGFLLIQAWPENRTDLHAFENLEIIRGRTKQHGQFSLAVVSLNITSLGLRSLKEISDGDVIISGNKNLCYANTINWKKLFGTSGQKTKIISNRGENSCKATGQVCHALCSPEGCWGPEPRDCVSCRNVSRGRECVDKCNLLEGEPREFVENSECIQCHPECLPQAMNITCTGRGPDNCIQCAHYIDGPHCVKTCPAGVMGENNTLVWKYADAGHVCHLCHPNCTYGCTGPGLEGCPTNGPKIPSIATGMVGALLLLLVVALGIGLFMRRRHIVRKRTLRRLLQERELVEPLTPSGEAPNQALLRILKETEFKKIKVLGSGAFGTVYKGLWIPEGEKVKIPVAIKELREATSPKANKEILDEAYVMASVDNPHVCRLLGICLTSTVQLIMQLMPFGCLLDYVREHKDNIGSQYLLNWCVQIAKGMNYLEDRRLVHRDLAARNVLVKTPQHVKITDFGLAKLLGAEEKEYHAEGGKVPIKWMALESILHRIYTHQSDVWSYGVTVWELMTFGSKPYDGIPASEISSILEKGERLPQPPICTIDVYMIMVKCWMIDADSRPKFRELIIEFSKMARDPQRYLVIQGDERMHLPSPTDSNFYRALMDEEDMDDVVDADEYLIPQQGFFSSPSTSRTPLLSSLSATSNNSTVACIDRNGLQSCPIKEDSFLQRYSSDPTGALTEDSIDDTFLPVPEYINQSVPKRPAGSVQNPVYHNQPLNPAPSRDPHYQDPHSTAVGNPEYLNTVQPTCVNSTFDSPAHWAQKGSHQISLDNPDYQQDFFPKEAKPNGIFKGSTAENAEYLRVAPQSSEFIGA

C=CC(=O)Nc1cc(Nc2nccc(-c3cn(C)c4ccccc34)n2)c(OC)cc1N(C)CCN(C)C [OSIMERTINIB]
IC50 (A-431): […] | IC50 (NCI-H1975 [1]): […] | IC50 (L02): > 40 µM | IC50 (NCI-H1975 [2]): […]

CC(=O)Nc1nnc(S(N)(=O)=O)s1
Activity (NCI-H1975 [3]): Active

COc1cc2ncnc(Nc3cccc(C(F)(F)F)c3)c2cc1OCCCCC(=O)Nc1ccc(S(N)(=O)=O)cc1
Activity (NCI-H1975 [4]): Dose-Dependent Effect | IC50 (A-431): 4.04 µM | IC50 (NCI-H1975 [1]): 1.94 µM | IC50 (Carbonic anhydrase 2): 0.278 µM | IC50 (A549 [5]): 6.54 µM | Activity (NCI-H1975 [6]): 21.6% | IC50 (L02): > 40 µM | inhibition [7]: Dose-Dependent Effect | IC50 [8]: 0.0092 µM | IC50 (Carbonic anhydrase 9 [9]): 0.115 µM | IC50 (A549 [10]): 2.21 µM | IC50 (NCI-H1975 [2]): 1.05 µM | Activity (NCI-H1975 [11]): Dose-Dependent Effect | Activity (NCI-H1975 [12]): Dose-Dependent Effect | Activity (NCI-H1975 [13]): 47.44% | inhibition [14]: Dose-Dependent Effect | Activity (NCI-H1975 [15]): 15.58% | Activity (NCI-H1975 [16]): 54.85% | Activity (NCI-H1975 [17]): 36.98% | Activity (NCI-H1975 [18]): 14.1% | Activity (NCI-H1975 [19]): 17.21% | Activity (NCI-H1975 [20]): 2.19% | Activity (NCI-H1975 [21]): 17.9% | viability at 5 µM (NCI-H1975 [22]): 56% | Activity (Carbonic anhydrase 9 [23]): Dose-Dependent Effect | IC50 [24]: 0.027 µM | inhibition [25]: Dose-Dependent Effect | Activity (NCI-H1975 [26]): Dose-Dependent Effect | Activity (NCI-H1975 [27]): 26.6% | Activity (NCI-H1975 [28]): 7.8% | viability at 2 µM (NCI-H1975 [29]): 68.4% | Activity (NCI-H1975 [30]): 3.4% | Activity (NCI-H1975 [31]): 27.94%

COc1cc2ncnc(Nc3ccc(F)c(Cl)c3)c2cc1OCCCN1CCOCC1 [GEFITINIB]
Activity (NCI-H1975 [6]): 7.78% | Activity (NCI-H1975 [13]): 33.72% | Activity (NCI-H1975 [15]): 18.76% | Activity (NCI-H1975 [17]): 47.52% | Activity (NCI-H1975 [20]): 0.61% | Activity (NCI-H1975 [28]): 5.44% | viability at 2 µM (NCI-H1975 [29]): 86.2%
